{"source": "paper PMC13499490", "about": "(International Journal for Parasitology: Drugs and Drug …, 2026)", "key": {"[1]": {"tested_on": "supplemented TCH extract translating capped and polyadenylated Renilla mRNA", "assay": "Miniaturized low-volume", "type": "biochemical, Trypanosoma cruzi", "conditions": "8 μL; for % Inhibition (40 µM): Table S3, 40 µM; for inhibition of translation in T. cruzi extract (in words): 40 μM, 2 h, Fig. 3B"}, "[2]": {"tested_on": "protein synthesis in T. cruzi epimastigotes (WT, DM28c strain)", "assay": "Puromycylation assay in living epimastigotes", "type": "cell-based, Trypanosoma cruzi", "conditions": "40 μM, 1 h pre-incubation, then puromycin 10 μg/mL 15 min", "method_in_brief": "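Dm28c epimastigotes at 1 × 10⁷/mL in LIT-10% FBS, preincubated 1 h at 28°C with test compound (40 μM, from DMSO), with DMSO and 5 μM cycloheximide controls. Puromycin at 10 μg/mL, 15 min, 28°C; cells RIPA-lysed. 20 μg protein run on 10% SDS-PAGE and blotted with anti-puromycin mAb (1:100, overnight, 4°C), then IRDye680 secondary; anti-aldolase loading control. 150–20 kDa signal quantified relative to DMSO; 2–4 independent experiments.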"}, "[3]": {"tested_on": "T. cruzi epimastigotes (DM28c)", "assay": "Epimastigote proliferation, SYBR Green assay", "type": "cell-based, Trypanosoma cruzi", "conditions": "for EC50: Trypanosoma cruzi, 72 h, read-out: EC50 epimastigote proliferation; for concentration for maximal inhibition / full block of epimastigote growth: growth curves; for effect on epimastigote growth (in words): Fig. S2, 1% DMSO"}, "[4]": {"tested_on": "T. cruzi amastigotes (Sylvio X10/1 clone) in U2OS cells", "assay": "Intracellular amastigote proliferation in infected U2OS cells", "type": "cell-based, Trypanosoma cruzi", "conditions": "for EC50: Trypanosoma cruzi, U2OS, 48 h, read-out: EC50 intracellular amastigotes; for selectivity index: from EC50 and CC50 averages, U2OS cells", "method_in_brief": "(§1)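 U2OS cells, grown in DMEM with 10% FBS at 37°C and 5% CO2, seeded at 500 cells/well in 384-well plates and infected after 24 h with 5000 Sylvio X10/1 trypomastigotes. Treated 24 h later with test compound (100 μM to 0.7 nM, 0.5% DMSO) for 48 h, with benznidazole and DMSO controls. Cells fixed in 4% paraformaldehyde, stained with DAPI and DRAQ5, imaged by high-content analysis. Amastigote-to-cell ratio normalised to untreated (100%) and non-infected (0%) wells. EC50 and CC50 from three-parameter nonlinear fit; selectivity index from mean EC50 and CC50.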"}, "[5]": {"assay": "Host cell cytotoxicity in infected U2OS cells", "type": "cell-based", "conditions": "human", "method_in_brief": "as §1"}, "[6]": {"tested_on": "T. cruzi amastigotes (DM28c parasite strain) in Vero cells", "assay": "Amastigote proliferation and cytotoxicity in Vero cells", "type": "cell-based, Trypanosoma cruzi", "conditions": "DM28c trypomastigotes, Fig. S6"}, "Plasmodium falciparum": {"tested_on": "Plasmodium falciparum", "conditions": "ref Plouffe et al., 2008; cited from earlier work"}, "[7]": {"tested_on": "T. cruzi extracts (TCH) translating capped and polyadenylated Renilla luciferase reporter mRNA", "type": "biochemical, Trypanosoma cruzi", "conditions": "for % Inhibition: initial screen, 40 μM, Renilla luciferase signal relative to DMSO; for concentration above which translation was fully inhibited: Fig. 3C"}, "[8]": {"tested_on": "T. cruzi parasite extract translating Renilla mRNA", "assay": "Miniaturized 5 μL T. cruzi in vitro translation assay", "type": "biochemical, Trypanosoma cruzi", "conditions": "5 μl format, 40 μM, Fig. 5D", "method_in_brief": "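Extract from DM28c-derived epimastigotes, lysed by nitrogen cavitation; the 30,000 × g supernatant was supplemented with translation buffer containing ATP, GTP, creatine phosphate/kinase, amino acids and spermidine. Reaction of 5 μL: 2 μL lysate, 1 μL test compound (40 μM), 2 μL SP6-transcribed capped, polyadenylated spliced-leader–Renilla luciferase mRNA (22 ng). Luminescence read after adding Renilla luciferase reagent.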"}, "PAK4": {"tested_on": "PAK4", "conditions": "mammalian cells; ref Pereira-Veiga et al., 2025; cited from earlier work"}, "[9]": {"tested_on": "rabbit reticulocytes (Retic Lysate IVT kit) translating Renilla mRNA", "assay": "In vitro translation by rabbit reticulocyte lysate", "type": "biochemical", "conditions": "10 µM, 1 hour, Fig. S5", "method_in_brief": "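Commercial rabbit reticulocyte lysate run per kit instructions, 0.6 μg per reaction of the capped, polyadenylated Renilla luciferase mRNA used in the parasite-extract assays.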"}}}
{"smiles": "Cl.Fc1cccc(Nc2nc(NCC3CCCO3)c3ccccc3n2)c1", "note": "(stereo not drawn) [Compound 39A]", "values": [{"measurement": "% Inhibition (40 µM)", "setting": "[1]", "result": "over 50%"}]}
{"smiles": "c1ccc2c(NCC3CCCO3)nc(Nc3ccncc3)nc2c1", "note": "(stereo not drawn) [Compound 39C]", "values": [{"measurement": "% Inhibition (40 µM)", "setting": "[1]", "result": "around 50%"}]}
{"smiles": "Cl.Clc1cccc(Nc2nc(N3CCOCC3)c3ccccc3n2)c1", "note": "[Compound 39K]", "values": [{"measurement": "% Inhibition (40 µM)", "setting": "[1]", "result": "over 50%"}]}
{"smiles": "Cl.OCCNc1nc(Nc2ccccc2)nc2ccccc12", "note": "[Compound 39L]", "values": [{"measurement": "% Inhibition (40 µM)", "setting": "[1]; 40 µM", "result": "around 50%"}]}
{"smiles": "Cl.Fc1ccc(Nc2nc(NCC3CCCO3)c3ccccc3n2)cc1", "note": "(stereo not drawn) [Compound 39D]", "values": [{"measurement": "puromycin incorporation into elongating protein chains (in words)", "setting": "[2]", "result": "inhibited puromycin incorporation"}]}
{"smiles": "Cl.c1ccc(CNc2nc(NCC3CCCO3)c3ccccc3n2)nc1", "note": "(stereo not drawn) [Compound 39M]", "values": [{"measurement": "% Inhibition (40 µM)", "setting": "[1]", "result": "less than 40%"}]}
{"smiles": "Fc1ccccc1Nc1nc(NCC2CCCO2)c2ccccc2n1", "note": "(stereo not drawn) [Compound 39H]", "values": [{"measurement": "% Inhibition (40 µM)", "setting": "[1]; 40 µM", "result": "over 50%"}, {"measurement": "puromycin incorporation into elongating protein chains (in words)", "setting": "[2]", "result": "inhibited puromycin incorporation"}, {"measurement": "EC50", "setting": "[3]", "result": "4.8 ± 2", "unit": "µM"}, {"measurement": "concentration for maximal inhibition / full block of epimastigote growth", "setting": "[3]", "result": "> 50", "unit": "µM"}, {"measurement": "EC50", "setting": "[4]", "result": "0.4 ± 0.2", "unit": "µM"}, {"measurement": "selectivity index", "setting": "[4]", "result": "~200"}, {"measurement": "CC50 at 48 h", "setting": "[5]", "result": "84 ± 40", "unit": "µM"}, {"measurement": "EC50 and CC50 values compared with the U2OS/Sylvio experiment (in words)", "setting": "[6]", "result": "Comparable values"}, {"measurement": "Plasmodium falciparum inhibition (in words)", "setting": "Plasmodium falciparum", "result": "P. falciparum inhibitors"}]}
{"smiles": "CC1CCC(C(C)C)C(OC(=O)Cn2c(-c3ccc(Br)cc3)[n+](C)c3ccccc32)C1.[Cl-]", "note": "(stereo not drawn) [Compound 3]", "values": [{"measurement": "% Inhibition", "setting": "[7]", "result": "~20", "unit": "%"}]}
{"smiles": "CN[C@@H]1C[C@H](N)[C@@H](O)[C@H](O[C@H]2O[C@H](CO)[C@H](O)[C@@H]3O[C@@]4(O[C@@H]23)O[C@H]([C@H](N)CO)[C@H](O)[C@H](O)[C@H]4O)[C@H]1O", "note": "[hygromycin]", "values": [{"measurement": "concentration above which translation was fully inhibited", "setting": "[7]", "result": "above 50 nM"}]}
{"smiles": "Cl.Oc1ccc(Nc2nc(NCC3CCCO3)c3ccccc3n2)cc1", "note": "(stereo not drawn) [Compound 39B]", "values": [{"measurement": "% Inhibition (40 µM)", "setting": "[1]", "result": "over 50%"}]}
{"smiles": "COc1cccc(Nc2nc(NCC3CCCO3)c3ccccc3n2)c1.Cl", "note": "(stereo not drawn) [Compound 39]", "values": [{"measurement": "% Inhibition", "setting": "[7]", "result": "~20", "unit": "%"}, {"measurement": "inhibition of in vitro translation (in words)", "setting": "[8]", "result": "clear inhibition"}, {"measurement": "puromycin incorporation into elongating protein chains (in words)", "setting": "[2]", "result": "inhibited puromycin incorporation"}, {"measurement": "PAK4 inhibition (in words)", "setting": "PAK4", "result": "inhibit PAK4"}]}
{"smiles": "C[C@@H]1[C@H](O)[C@@H](C)/C=C/C=C/C=C/C=C/C=C/C=C/C=C/[C@H](O[C@@H]2O[C@H](C)[C@@H](O)[C@H](N)[C@@H]2O)C[C@@H]2O[C@](O)(C[C@@H](O)C[C@@H](O)[C@H](O)CC[C@@H](O)C[C@@H](O)CC(=O)O[C@H]1C)C[C@H](O)[C@H]2C(=O)O", "note": "[Compound 108, Amphotericin B]", "values": [{"measurement": "% Inhibition", "setting": "[7]", "result": "~100", "unit": "%"}]}
{"smiles": "NC[C@@H]1O[C@H](O[C@H]2[C@@H](O)[C@H](O[C@@H]3[C@@H](O)[C@H](N)C[C@H](N)[C@H]3O[C@H]3O[C@H](CO)[C@@H](O)[C@H](O)[C@H]3N)O[C@@H]2CO)[C@H](N)[C@@H](O)[C@@H]1O", "note": "[Paromomycin, reference compound]", "values": [{"measurement": "inhibition of translation in T. cruzi extract (in words)", "setting": "[1]", "result": "did not inhibit translation"}, {"measurement": "inhibition of translation in T. cruzi extract (in words)", "setting": "[1]; listed as paromomycin", "result": "had no effect"}, {"measurement": "effect on epimastigote growth (in words)", "setting": "[3]", "result": "did not affect parasite growth"}, {"measurement": "effect on epimastigote growth (in words)", "setting": "[3]; listed as paromomycin", "result": "did not impact T. cruzi proliferation"}]}
{"smiles": "c1ccc(Nc2nc(NCC3CCCO3)c3ccccc3n2)cc1", "note": "(stereo not drawn) [Compound 97]", "values": [{"measurement": "Plasmodium falciparum inhibition (in words)", "setting": "Plasmodium falciparum", "result": "inhibit Plasmodium falciparum"}]}
{"smiles": "Cl.OCCNc1nc(NCC2CCCO2)c2ccccc2n1", "note": "(stereo not drawn) [Compound 39I]", "values": [{"measurement": "% Inhibition (40 µM)", "setting": "[1]", "result": "over 50%"}]}
{"smiles": "CN(C)c1nc(NCC2CCCO2)c2ccccc2n1.Cl", "note": "(stereo not drawn) [Compound 39F]", "values": [{"measurement": "% Inhibition (40 µM)", "setting": "[1]", "result": "around 50%"}]}
{"smiles": "Cc1ccc2c(c1)sc(-c1ccc(N(C)C)cc1)[n+]2C.[I-]", "note": "[Compound 43]", "values": [{"measurement": "puromycin incorporation into elongating protein chains (in words)", "setting": "[2]", "result": "inhibited puromycin incorporation"}]}
{"smiles": "C[C@@H]1C[C@@H]([C@H](O)CC2CC(=O)NC(=O)C2)C(=O)[C@@H](C)C1", "note": "[cycloheximide]", "values": [{"measurement": "concentration above which translation was fully inhibited", "setting": "[7]", "result": "above 0.5 μM"}]}
{"smiles": "COc1ccccc1Nc1nc(NCC2CCCO2)c2ccccc2n1", "note": "(stereo not drawn) [Compound 39G]", "values": [{"measurement": "% Inhibition (40 µM)", "setting": "[1]", "result": "over 50%"}, {"measurement": "inhibition of protein synthesis by reticulocyte lysate (in words)", "setting": "[9]", "result": "did not inhibit"}, {"measurement": "puromycin incorporation into elongating protein chains (in words)", "setting": "[2]", "result": "inhibited puromycin incorporation"}, {"measurement": "EC50", "setting": "[3]", "result": "2.8 ± 0.2", "unit": "µM"}, {"measurement": "concentration for maximal inhibition / full block of epimastigote growth", "setting": "[3]", "result": "~15", "unit": "µM"}, {"measurement": "EC50", "setting": "[4]", "result": "0.08 ± 0.07", "unit": "µM"}, {"measurement": "selectivity index", "setting": "[4]", "result": "~415"}, {"measurement": "CC50 at 48 h", "setting": "[5]", "result": "33 ± 20", "unit": "µM"}, {"measurement": "EC50 and CC50 values compared with the U2OS/Sylvio experiment (in words)", "setting": "[6]", "result": "slightly high values"}, {"measurement": "Plasmodium falciparum inhibition (in words)", "setting": "Plasmodium falciparum", "result": "P. falciparum inhibitors"}]}
